Assay results from ChEMBL document CHEMBL2346664, “Synthesis, characterization and in vitro anticancer evaluation of novel 1,2,4-triazolin-3-one derivatives” (2013).

Key:
Format in all cases: functional
SW-620 [1] = assay: Growth inhibition of human SW620 cells assessed as cell growth at 10 '-5 M after 48 hrs by sulforhodamine B assay; conditions: SW-620, 48 h, read-out: Activity
HCT-15 = assay: Growth inhibition of human HCT15 cells assessed as cell growth at 10 '-5 M after 48 hrs by sulforhodamine B assay; conditions: HCT-15, 48 h, read-out: Activity
NCI-H460 = assay: Growth inhibition of human NCI-H460 cells assessed as cell growth at 10 '-5 M after 48 hrs by sulforhodamine B assay; conditions: NCI-H460, 48 h, read-out: Activity
[2] = Growth inhibition of human Hs 578T cells assessed as cell growth at 10 '-6 M after 48 hrs by sulforhodamine B assay; conditions: read-out: Activity
OVCAR-8 [3] = assay: Growth inhibition of human OVCAR8 cells assessed as cell growth at 10 '-6 M after 48 hrs by sulforhodamine B assay; conditions: OVCAR-8, 48 h, read-out: Activity
[4] = Growth inhibition of human […] cells assessed as growth inhibition at 10 uM after 48 hrs by sulforhodamine B assay; conditions: read-out: GI
Procedure, shortened: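 Percent growth inhibition from the single 10^-5 M NCI-60 screen, reported as 100 minus growth percent. Growth percent was measured after 48 h drug exposure at 37 °C, 5% CO2, using TCA fixation, SRB staining and absorbance at 515 nm, against untreated controls and time-zero plates.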

OVCAR-4 = assay: Growth inhibition of human OVCAR4 cells assessed as growth inhibition at 10 uM after 48 hrs by sulforhodamine B assay; conditions: OVCAR-4, 48 h, read-out: GI
UACC-257 = assay: Growth inhibition of human UACC257 cells assessed as growth inhibition at 10 uM after 48 hrs by sulforhodamine B assay; conditions: UACC-257, 48 h, read-out: GI
SNB-19 = assay: Growth inhibition of human SNB19 cells assessed as growth inhibition at 10 uM after 48 hrs by sulforhodamine B assay; conditions: SNB-19, 48 h, read-out: GI
NCI-H23 = assay: Growth inhibition of human NCI-H23 cells assessed as growth inhibition at 10 uM after 48 hrs by sulforhodamine B assay; conditions: NCI-H23, 48 h, read-out: GI
TK-10 = assay: Growth inhibition of human TK10 cells assessed as cell growth at 10 '-4 M after 48 hrs by sulforhodamine B assay; conditions: TK-10, 48 h, read-out: Activity
SF-268 [5] = assay: Growth inhibition of human SF268 cells assessed as cell growth at 10 '-6 M after 48 hrs by sulforhodamine B assay; conditions: SF-268, 48 h, read-out: Activity
HOP-92 = assay: Growth inhibition of human HOP92 cells assessed as cell growth at 10 '-6 M after 48 hrs by sulforhodamine B assay; conditions: HOP-92, 48 h, read-out: Activity
MDA-MB-468 [6] = assay: Growth inhibition of human MDA-MB-468 cells assessed as cell growth at 10 '-7 M after 48 hrs by sulforhodamine B assay; conditions: MDA-MB-468, 48 h, read-out: Activity
UACC-62 [7] = assay: Growth inhibition of human UACC62 cells assessed as cell growth at 10 '-7 M after 48 hrs by sulforhodamine B assay; conditions: UACC-62, 48 h, read-out: Activity
M14 = assay: Growth inhibition of human M14 cells assessed as cell growth at 10 '-4 M after 48 hrs by sulforhodamine B assay; conditions: M14, 48 h, read-out: Activity
U-251 = assay: Growth inhibition of human U251 cells assessed as cell growth at 10 '-4 M after 48 hrs by sulforhodamine B assay; conditions: U-251, 48 h, read-out: Activity
SW-620 [8] = assay: Growth inhibition of human SW620 cells assessed as cell growth at 10 '-4 M after 48 hrs by sulforhodamine B assay; conditions: SW-620, 48 h, read-out: Activity
[9] = Growth inhibition of human NCI-ADR-RES cells after 48 hrs by sulforhodamine B assay
Procedure, shortened: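 NCI 60-cell-line five-dose screen. Cells were plated at 5,000–40,000/well by doubling time and grown 24 h at 37 °C, 5% CO2. Time-zero plates were TCA-fixed. Drug from DMSO stock was tested at 0.01, 0.1, 1, 10 and 100 µM final for 48 h continuous exposure. Read-out was SRB at 515 nm. GI50 is the concentration giving 50% reduction in net protein increase versus untreated control.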

SF-295 = assay: Growth inhibition of human SF295 cells assessed as cell growth at 10 uM after 48 hrs by sulforhodamine B assay; conditions: SF-295, 48 h, read-out: Activity
MDA-MB-468 [10] = assay: Growth inhibition of human MDA-MB-468 cells assessed as cell growth at 10 '-5 M after 48 hrs by sulforhodamine B assay; conditions: MDA-MB-468, 48 h, read-out: Activity
OVCAR-3 = assay: Growth inhibition of human OVCAR3 cells after 48 hrs by sulforhodamine B assay; conditions: OVCAR-3, 48 h, read-out: LD50 (the source's name)
SF-268 [11] = assay: Growth inhibition of human SF268 cells after 48 hrs by sulforhodamine B assay; conditions: SF-268, 48 h
MDA-MB-468 [12] = assay: Growth inhibition of human MDA-MB-468 cells assessed as growth inhibition at 10 uM after 48 hrs by sulforhodamine B assay; conditions: MDA-MB-468, 48 h, read-out: GI
[13] = Growth inhibition of human HCC2998 cells assessed as cell growth at 10 '-7 M after 48 hrs by sulforhodamine B assay; conditions: HCC 2998, 48 h, read-out: Activity
HOP-62 = assay: Growth inhibition of human HOP62 cells assessed as cell growth at 10 '-7 M after 48 hrs by sulforhodamine B assay; conditions: HOP-62, 48 h, read-out: Activity
UO-31 = assay: Growth inhibition of human UO31 cells assessed as cell growth at 10 '-8 M after 48 hrs by sulforhodamine B assay; conditions: UO-31, 48 h, read-out: Activity
ACHN = assay: Growth inhibition of human ACHN cells assessed as cell growth at 10 '-8 M after 48 hrs by sulforhodamine B assay; conditions: read-out: Activity
Procedure, shortened: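 Percent growth at each of the five concentrations of the 48 h continuous-exposure NCI SRB screen. Drug stocks were in DMSO at 400× the top final concentration and diluted in medium with gentamicin. Growth was calculated as [(Ti-Tz)/(C-Tz)]×100 when Ti ≥ Tz, or [(Ti-Tz)/Tz]×100 when Ti < Tz. Tz plates were fixed at drug addition; untreated wells served as control. Absorbance was read at 515 nm.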

SK-OV-3 = assay: Growth inhibition of human SKOV3 cells assessed as cell growth at 10 '-8 M after 48 hrs by sulforhodamine B assay; conditions: SK-OV-3, 48 h, read-out: Activity
OVCAR-8 [14] = assay: Growth inhibition of human OVCAR8 cells assessed as cell growth at 10 '-8 M after 48 hrs by sulforhodamine B assay; conditions: OVCAR-8, 48 h, read-out: Activity
UACC-62 [15] = assay: Growth inhibition of human UACC62 cells assessed as cell growth at 10 '-8 M after 48 hrs by sulforhodamine B assay; conditions: UACC-62, 48 h, read-out: Activity
[16] = read-out: LD50 (the source's name)

Cc1cc(=O)oc2cc(OCCn3c(C)nn(-c4ccc(Cl)cc4)c3=O)ccc12
growth at 10 µM (SW-620 [1]): 16% | growth at 10 µM (HCT-15): 20% | growth at 10 µM (NCI-H460): 9% | growth at 1 µM [2]: 68% | growth at 1 µM (OVCAR-8 [3]): 97% | inhibition of growth at 10 µM [4]: 67.1% | inhibition of growth at 10 µM (OVCAR-4): 32.9% | inhibition of growth at 10 µM (UACC-257): 77.5% | inhibition of growth at 10 µM (SNB-19): 45.5% | inhibition of growth at 10 µM (NCI-H23): 54.2% | growth at 100 µM (TK-10): -3% | growth at 1 µM (SF-268 [5]): 87% | growth at 1 µM (HOP-92): 83% | growth at 0.1 µM (MDA-MB-468 [6]): 90% | growth at 0.1 µM (UACC-62 [7]): 90% | growth at 100 µM (M14): 28% | growth at 100 µM (U-251): -4% | growth at 100 µM (SW-620 [8]): 25% | GI50 [9]: 1640 nM | TGI [9]: > 1000 nM | CC50 [9, 16]: > 1000 nM | growth at 10 µM (SF-295): 14% | growth at 10 µM (MDA-MB-468 [10]): 15% | CC50 (OVCAR-3): > 1000 nM | GI50 (SF-268 [11]): 1360 nM | TGI (SF-268 [11]): > 1000 nM | CC50 (SF-268 [11]; [16]): > 1000 nM | inhibition of growth at 10 µM (MDA-MB-468 [12]): 83.9% | growth at 0.1 µM [13]: 91% | growth at 0.1 µM (HOP-62): 103% | growth at 0.01 µM (UO-31): 86% | growth at 0.01 µM (ACHN): 111% | growth at 0.01 µM (SK-OV-3): 111% | growth at 0.01 µM (OVCAR-8 [14]): 95% | growth at 0.01 µM (UACC-62 [15]): 97%
